Bioassay records (PubChem BioAssay)
TLR4-MyD88 BLA = inhibitors of TLR4-MyD88 association in cells, primary screen, cell-based, HeLa CL3-4, BLA complementation, FRET ratio | Toll-like receptor 4 (Homo sapiens) + Myeloid differentiation primary response protein … | HeLa CL3-4 TLR4/MyD88 BLA complementation | inhibition, % at 8.4 µM | hit rate 0.18% among 200,000 | AID 861, 2007; in the data active = inhibition above about 25%
Hsp70 activator = Hsp70 transcriptional activators, primary screen, cell-based, HeLa, Hsp70 promoter luciferase, luminescence, 10 µM. HeLa Hsp70 promoter luciferase reporter; scaled: vehicle 0, proteasome-inhibitor control 100%. activation, % at 10 µM. hit rate 0.04% among 200,000. AID 1203, 2008;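 active = activation above the mean across all tested compounds plus 3 SD, cutoff set per campaign, cut at about 5.5% in these data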
b-catenin transl = modulators of beta-catenin nuclear translocation, primary screen, imaging, HeLa cells, immunofluorescence, high-content; nuclear translocation activity, % at 5 µM; hit rate 0.3% among 190,000;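 active = nuclear translocation activity above 50% at 5 µM, with a well cell count of 50 or more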;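 also: per-cell ratio of nuclear to cytoplasmic median beta-catenin stain intensity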
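Assay system: human HeLa cells, native beta-catenin; doses: 5 µM primary, 0.02–20 µM confirmation; incubation: compound treatment 24 h, 37°C, 5% CO2; technique: fluorescence imaging of beta-catenin antibody stain plus DAPI; measure: % activation, nuclear-to-cytoplasmic median beta-catenin signal ratio per cell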
TLR9-MyD88 inh = inhibitors of TLR9-MyD88 association in cells, primary screen, cell-based, CHO, BLA complementation, fluorescence; Toll-like receptor 9 (Homo sapiens) + Myeloid differentiation primary response protein …; inhibition, % at 4.98 µM; CCF4 FRET ratio; hit rate 0.21% among 340,000;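 active = inhibition above the mean over all tested compounds plus 3 SD, cut at about 21% in these data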
MT stabilize HCS = microtubule stabilizers in HeLa cells, primary screen, imaging, high-content imaging | HeLa tubulin immunostaining HCS, 24 h; share of cells brighter than vehicle mean+2SD | % tubulin-high responders, % at 10 µM | hit rate 0.83% among 200,000;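 active = plate Z-score above 3 for both tubulin-high and condensed-nucleus cell shares, with cell loss under 80%, at 10 µM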;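 also: anti alpha tubulin signal scored within the nucleus-defined area of each cell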
NOD2 RIPK2 PPI = NOD2-RIPK2 binding disruptors in cells, primary screen, fluorescence, CHO cells, BLA complementation | Receptor-interacting serine/threonine-protein kinase 2 (Homo sapiens), O43353 | hit rate 0.38% among 360,000 | CCF4 ratio | AID 624267, 2012 | inhibition, % at 4.98 µM; in the data active = inhibition above about 21%
Numbers stand for hits; - = inactive; . = no result given. This is a sample that favours compounds with a hit; in the whole collection about 1% have one here.

SMILES	TLR4-MyD88 BLA	Hsp70 activator	b-catenin transl	TLR9-MyD88 inh	MT stabilize HCS	NOD2 RIPK2 PPI
CCOc1ccccc1NC(=O)Cn1nnc(C(=O)NCc2ccco2)c1N	-	-	.	-	25	-
COc1ccc(/C=N/NC(N)=S)cc1OC(=O)c1cccc2ccccc12	-	-	.	-	35	-
COc1ccc(S(=O)(=O)N2N=C(C)Oc3ccccc3C2=O)cc1	-	-	80	-	37	-
COc1ccc(S(=O)(=O)N2CCCCC2)cc1NC(=O)c1ccc(Cl)nc1	.	.	.	-	.	-
N#CCC(=O)Nc1ccc(C(=O)OCC(=O)N2CCCC2=O)cc1	.	.	.	-	.	-
Cc1ccc2[nH]c(=O)c(CN(Cc3ccco3)C(=O)c3ccncc3)cc2c1	-	-	-	-	14.3	-
COC(=O)c1ccc(-c2nc(O)c(C)s2)cc1	-	-	-	-	-	-
CSc1nc(C)cc(OCC(=O)N/N=C/c2ccccc2O)n1	-	-	94.1	-	16.6	-
Cc1cc2nc(C3CCCCC3)c(CC(C)(C)C)n2c(C)c1Br	.	.	.	.	.	-
Cc1ccc(C)c(-n2c3nc(=O)[nH]c(=O)c-3cc3cc([N+](=O)[O-])ccc32)c1	-	-	93	-	-	-
Cc1ccccc1NC(=O)c1cccc(C(=O)Nc2ccccc2C)n1	.	.	.	-	.	-
Cc1ccc(S(=O)(=O)N(C)C)cc1NC(=O)c1cc(S(=O)(=O)N2CCCCC2)ccc1N1CCOCC1	.	.	.	-	.	-
CCOc1c(Br)cc(CNc2ccc3c(c2)OCCO3)cc1OC	-	-	132.4	-	-	-
Clc1cccc(Cl)c1CSc1nnc(CN2CCOCC2)n1-c1ccccc1	-	-	.	-	-	-
Cc1ccc(NC(=O)Cc2nnc(SCC(=O)NC3CCCC3)n2C)c(C)c1	.	.	.	-	.	-
O=C(Oc1cc2oc(=O)cc(-c3ccccc3)c2cc1Cl)C1CCCCC1	-	-	-	-	-	29
O=[N+]([O-])c1ccc(NN=Cc2ccccc2O)nc1	.	.	.	-	.	-
Cc1ccnc(NC(=O)CCN2C(=O)c3ccccc3S2(=O)=O)n1	.	.	.	-	.	-
CCCC[C@@H]1CNC(=O)C(=O)N1CCCCC1CCCCC1	.	.	.	.	.	-
CCOc1cc(CNc2ccc3c(c2)OCCO3)cc(Br)c1OC	-	-	142.7	-	-	-
CCc1nc2c(OCc3ccc(Cl)cc3)cccn2c1N(C)C(=O)c1ccc2c(c1)OCO2	.	.	.	.	.	-
CSc1nc(N(C)NC(=O)c2ccccc2)c2ccccc2n1	-	-	54	-	33	-
CC1=NN(S(=O)(=O)c2ccc(C)cc2)C(=O)c2ccccc2O1	.	.	-	-	.	-
CSc1nc(N(C)NC(=O)c2ccc(Cl)cc2)c2ccccc2n1	-	-	-	-	19	-
COC(=O)c1ccc2c(c1)C(=O)/C(=C/c1ccc(C)cc1)O2	-	-	-	-	-	-
Cc1cc(C)c2c(N)c3cccc(C)c3nc2n1	-	-	-	-	13	-
COc1ccccc1N1CCN(C(=O)c2ccc(Cl)c(S(=O)(=O)NCc3ccco3)c2)CC1	-	-	129.3	-	50.2	-
CCc1nc(SCc2ccc(OCC(C)C)cc2)n[nH]1	.	.	.	-	.	-
